MEKK2 mut-MEK5 – signal of MEK5 binding to mutant human MEKK2 PB1 domain. 0.35% of 290,000 active. percent response, % at 10 µM. bead flow cytometry, Alexa488-MEK5 binding to MEKK2 mutant; in the data active means percent response above about 24%, passing the limit was not always enough
MEKK2 WT-MEK5 – raises or lowers MEK5 binding to wildtype human MEKK2 PB1 domain | Q9Y2U5 | bead flow cytometry, Alexa488-MEK5 binding to MEKK2 WT; actives lie on both sides | binding response (% of control), % at 10 µM | 1.1% of 290,000 active; in the data active means binding response below about 67% or above about 130%
MEKK3 PB1 HTS – modulators (inhibitors or enhancers) of MEK5 binding to human MEKK3 PB1 domain; Q99759; bead-based flow cytometry, Alexa488-MEK5 binding to MEKK3; actives lie on both sides; 0 = blocked by unlabeled MEK5, 100 = vehicle; binding response (% of control), % at 10 µM; 1.4% of 290,000 active;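 active means binding response more than 3 SD above or below the average of its plate-row segment, actives on both sides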;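 further: Alexa488 bead fluorescence after subtracting the streptavidin-only scavenger bead signal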
GSK3beta inhib – inhibitors of human GSK3beta kinase. 0.038% of 300,000 active. P49841. GST-GSK3beta kinase, ADP-Glo luminescence, 60 min; hits give low values. AID 2097. activity score (negative = inhibition), % at 10 µM;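 active means more than half of replicate wells score below -50%, meaning over 50% inhibition versus plate controls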
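test system = GST-tagged human GSK3beta kinase, cell-free | reagent = 25 µM ATP with peptide substrate | dosing = one dose of 10 µM per compound | schedule = 60 min reaction, RT | detection = luminescent ADP-Glo measurement of ADP formed | control set = DMSO neutral wells and GW8510 at 20 µM as positive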
GSK3A inh – human GSK-3 alpha kinase inhibition; P49840; ADP-Glo luminescence, 60 min; inhibition, % at 10 µM; 0.1% of 320,000 active; AID 2650;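 active means more than half of replicates show inhibition above 20%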;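 further: GST-tagged GSK-3 alpha with peptide substrate and 25 µM ATP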
Target sequence (P49840 whole entry, looked up): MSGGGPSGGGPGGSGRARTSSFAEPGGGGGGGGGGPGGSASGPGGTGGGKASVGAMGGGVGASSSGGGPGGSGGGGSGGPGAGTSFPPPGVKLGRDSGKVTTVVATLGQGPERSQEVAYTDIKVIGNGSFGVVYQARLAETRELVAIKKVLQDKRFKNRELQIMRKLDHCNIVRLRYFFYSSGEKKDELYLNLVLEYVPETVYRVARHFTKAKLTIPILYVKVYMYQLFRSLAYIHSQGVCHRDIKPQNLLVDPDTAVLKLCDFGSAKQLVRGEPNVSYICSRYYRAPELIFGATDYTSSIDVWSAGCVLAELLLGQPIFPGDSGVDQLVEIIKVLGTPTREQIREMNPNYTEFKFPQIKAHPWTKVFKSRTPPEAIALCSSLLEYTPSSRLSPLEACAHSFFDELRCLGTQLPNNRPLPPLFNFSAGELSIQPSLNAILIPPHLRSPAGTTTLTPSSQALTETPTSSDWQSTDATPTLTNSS
STK33 kinase inh – human STK33 kinase inhibition | Q9BYT3 | purified STK33, MBP phosphorylation, ADP-Glo luminescence | inhibition, % at 10 µM | 0.073% of 320,000 active | AID 2661;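 active means inhibition at or above 25%, using the most active replicate where run in duplicate; inactive means inhibition below 25%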
MEKK2wt confirm – raises or lowers MEK5 binding to wildtype human MEKK2, retest; 2.4% of 5,900 active; binding response (% of control), % at 10 µM; bead flow cytometry, Alexa488-MEK5 binding to MEKK2 WT; actives lie on both sides; shares compounds with MEKK3 PB1 HTS; in the data active means binding response below about 16% or above about 210%; inactive means in between
MEKK2mut-MEK5 – signal of MEK5 binding to mutant human MEKK2, retest | shares compounds with MEKK3 PB1 HTS | bead flow cytometry, Alexa488-MEK5 binding to MEKK2 mutant | percent response, % at 10 µM | 2% of 5,900 active; in the data active means percent response mostly above about 71%, no sharp cut-off; inactive means mostly below about 38%;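 further: higher means compound restores mutant binding toward wildtype level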
MEKK3 confirm – MEKK3-MEK5 PB1 inhibition, single concentration confirmation; shares compounds with MEKK3 PB1 HTS; bead flow cytometry, Alexa488-MEK5 binding to MEKK3; hits give low values; binding response (% of control), % at 10 µM; AID 1894; 1.8% of 5,900 active;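 active means binding response below 72% of control, or above a set upper limit, though filed actives all read lower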
Numbers stand for hits; i = inactive; nt = not tested or not shown; [ ] = remark or other dose. This is a sample that favours compounds with a hit; in the whole collection about 2.1% have one here.

SMILES	MEKK2 mut-MEK5	MEKK2 WT-MEK5	MEKK3 PB1 HTS	GSK3beta inhib	GSK3A inh	STK33 kinase inh	MEKK2wt confirm	MEKK2mut-MEK5	MEKK3 confirm
Cc1ccc(S(=O)(=O)NCC(c2ccco2)S(=O)(=O)c2ccccc2)cc1 (stereo not given)	nt	nt	nt	i	i	i	nt	nt	nt
CCCCC1=C([O-])C2N=CC=CC2=[N+](c2ccccn2)C1=O (stereo not given)	i	i	138.0	i	i	i	i	i	i
CCc1ccc(NC(=O)C2CCCN2S(=O)(=O)c2ccc3c(c2)n(C)c(=O)c(=O)n3C)cc1 (stereo not given)	i	i	68[inhibitor]	i	i	i	i	i	i
Cn1c(=O)[nH]c(=O)c2c1nc(Sc1ccccc1)n2CCc1ccccc1	i	i	i	i	i	i	nt	nt	nt
O=C(CSc1nc2ccccc2c(=O)n1-c1ccccc1)N1CCC1	i	i	i	i	i	i	nt	nt	nt
Cc1ccc(N2C(=O)C3C(C2=O)N2CCCN2C3c2ccccc2)cc1C (stereo not given)	i	i	i	i	i	i	nt	nt	nt
CCN(CC)CC(O)Cn1c(C)c(-c2ccccc2)c2cc([N+](=O)[O-])ccc21 (stereo not given)	30	174	i	i	i	i	i	i	i
O=C(Cn1nnc(-c2ccccc2F)n1)N1CCCCC1	i	i	i	i	i	i	nt	nt	nt
O=[N+]([O-])c1ccc(/C=N/Nc2ccc3ccccc3c2)o1	i	2.0[inhibitor]	i	i	i	i	i	i	i
O=C(O)CNS(=O)(=O)/C=C/c1ccccc1	i	i	i	i	i	i	nt	nt	nt
Cc1cc2oc(=O)cc(CN3CCCc4ccccc43)c2cc1C	228	nt	i	i	i	i	i	i	i
CCN(CC)c1ccc2cc(C(C)=O)c(=O)oc2c1	i	i	i	i	i	i	nt	nt	nt
COc1cc(CN2CCN(S(=O)(=O)c3ccc(F)cc3)CC2)cc(OC)c1OC	i	i	i	i	i	i	nt	nt	nt
COc1ccc(CNC[C@@H](CCCCN(C)Cc2ccc(OC)cc2)N2C[C@H](c3ccccc3)N(CCc3ccc(Cl)c(Cl)c3)C(=O)C2=O)cc1	94	236	i	i	i	i	240	100	i
COc1ccc(N2C(=O)/C(=C/c3ccc([N+](=O)[O-])cc3)C=C2c2ccccc2)cc1	i	-10	76[inhibitor]	i	i	i	i	i	i
Cc1ccc(-c2nc3sc4c(c3c(=O)n2N)CC(C)(C)OC4)cc1	i	i	i	i	i	i	nt	nt	nt
Clc1ccc(CSc2ncn[nH]2)cc1	nt	nt	nt	i	i	i	nt	nt	nt
COc1cc(OC)c(OC)cc1CN1CCN(S(=O)(=O)c2ccc(F)cc2)CC1	i	i	122.0	i	i	i	i	i	i
CCOC(=O)CNC(=O)CSc1ccc2nnc(-c3ccc(F)cc3)n2n1	i	i	i	i	i	i	nt	nt	nt
COc1ccc(N2CCN(C(CNC(=O)C(=O)NCC3CCCO3)c3ccco3)CC2)cc1 (stereo not given)	i	i	132.0	i	i	i	i	i	i
COc1ccc(-c2nc(C#N)c(N3CCOCC3)o2)cc1OC	i	i	77[inhibitor]	i	i	i	i	i	i
Cc1ccccc1NC(=O)c1c(Cl)nc(C)c(Cl)c1C	i	i	i	i	i	i	nt	nt	nt
COCCn1c(Sc2ccccc2)nc2c1c(=O)[nH]c(=O)n2C	i	3.0[inhibitor]	2.0[inhibitor]	i	i	i	i	i	i
